Laboratory results from ChEMBL document CHEMBL2062435, “Synthesis and in vitro antibacterial activity of gemifloxacin derivatives containing a substituted benzyloxime moiety” (2012).

Columns and labels:
Type in all cases: functional
Staphylococcus aureus [1] = experiment: Antimicrobial activity against Staphylococcus aureus ATCC […] after 18-24 hrs by two-fold serial dilution method
Method in brief: (§1)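 Agar-medium twofold serial dilution against Gram-positive and Gram-negative strains; MIC taken as the lowest compound concentration giving complete inhibition of bacterial growth after incubation at 35 °C for 18-24 h.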

Staphylococcus aureus [2] = experiment: Antimicrobial activity against extended spectrum beta-lactamases-producing methicillin-resistant Staphylococcus aureus 10-11 after 18-24 hrs by two-fold serial dilution method
Method in brief: (§2)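 Agar twofold serial dilution MIC against clinical isolates. MIC was taken as the lowest concentration giving complete inhibition of bacterial growth after incubation at 35 °C for 18-24 h.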

Staphylococcus aureus [3] = experiment: Antimicrobial activity against extended spectrum beta-lactamases-producing methicillin-resistant Staphylococcus aureus 10-15 after 18-24 hrs by two-fold serial dilution method; method in brief: as §2
Staphylococcus aureus [4] = experiment: Antimicrobial activity against extended spectrum beta-lactamases-producing methicillin-sensitive Staphylococcus aureus 10-13 after 18-24 hrs by two-fold serial dilution method; method in brief: as §1
Staphylococcus aureus [5] = experiment: Antimicrobial activity against extended spectrum beta-lactamases-producing methicillin-sensitive Staphylococcus aureus 10-14 after 18-24 hrs by two-fold serial dilution method; method in brief: as §1
[6] = test system: Staphylococcus epidermidis; experiment: Antimicrobial activity against extended spectrum beta-lactamases-producing methicillin-resistant Staphylococcus epidermidis 10-10 after 18-24 hrs by two-fold serial dilution method; method in brief: as §2
[7] = test system: Staphylococcus epidermidis; experiment: Antimicrobial activity against extended spectrum beta-lactamases-producing methicillin-resistant Staphylococcus epidermidis 10-13 after 18-24 hrs by two-fold serial dilution method; method in brief: as §2
[8] = test system: Staphylococcus epidermidis; experiment: Antimicrobial activity against extended spectrum beta-lactamases-producing methicillin-sensitive Staphylococcus epidermidis 10-11 after 18-24 hrs by two-fold serial dilution method; method in brief: as §1
[9] = test system: Staphylococcus epidermidis; experiment: Antimicrobial activity against extended spectrum beta-lactamases-producing methicillin-sensitive Staphylococcus epidermidis 10-13 after 18-24 hrs by two-fold serial dilution method; method in brief: as §1
[10] = test system: Staphylococcus epidermidis; experiment: Antimicrobial activity against extended spectrum beta-lactamases-producing methicillin-sensitive Staphylococcus epidermidis 10-15 after 18-24 hrs by two-fold serial dilution method; method in brief: as §1
Enterococcus faecalis [11] = experiment: Antimicrobial activity against Enterococcus faecalis 10-5 after 18-24 hrs by two-fold serial dilution method; method in brief: as §1
Enterococcus faecalis [12] = experiment: Antimicrobial activity against Enterococcus faecalis 10-6 after 18-24 hrs by two-fold serial dilution method; method in brief: as §1
Enterococcus faecalis [13] = experiment: Antimicrobial activity against Enterococcus faecalis 10-7 after 18-24 hrs by two-fold serial dilution method; method in brief: as §1
Enterococcus faecium [14] = experiment: Antimicrobial activity against Enterococcus faecium 10-5 after 18-24 hrs by two-fold serial dilution method; method in brief: as §1
Enterococcus faecium [15] = experiment: Antimicrobial activity against Enterococcus faecium 10-9 after 18-24 hrs by two-fold serial dilution method; method in brief: as §1
Streptococcus pneumoniae [16] = experiment: Antimicrobial activity against extended spectrum beta-lactamases-producing Streptococcus pneumoniae 10-1 after 18-24 hrs by two-fold serial dilution method; method in brief: as §1
Streptococcus pneumoniae [17] = experiment: Antimicrobial activity against extended spectrum beta-lactamases-producing Streptococcus pneumoniae 10-4 after 18-24 hrs by two-fold serial dilution method; method in brief: as §1
Escherichia coli [18] = experiment: Antimicrobial activity against Escherichia coli ATCC 25922 after 18-24 hrs by two-fold serial dilution method; method in brief: as §1
Escherichia coli [19] = experiment: Antimicrobial activity against Escherichia coli 10-1 after 18-24 hrs by two-fold serial dilution method; method in brief: as §1
Escherichia coli [20] = experiment: Antimicrobial activity against Escherichia coli 10-2 after 18-24 hrs by two-fold serial dilution method; method in brief: as §1
Escherichia coli [21] = experiment: Antimicrobial activity against extended spectrum beta-lactamases-producing Escherichia coli 10-2 after 18-24 hrs by two-fold serial dilution method; method in brief: as §1
Escherichia coli [22] = experiment: Antimicrobial activity against Escherichia coli 10-3 after 18-24 hrs by two-fold serial dilution method; method in brief: as §1
Escherichia coli [23] = experiment: Antimicrobial activity against extended spectrum beta-lactamases-producing Escherichia coli 10-3 after 18-24 hrs by two-fold serial dilution method; method in brief: as §1
Escherichia coli [24] = experiment: Antimicrobial activity against extended spectrum beta-lactamases-producing Escherichia coli 10-4 after 18-24 hrs by two-fold serial dilution method; method in brief: as §1
Klebsiella pneumoniae [25] = experiment: Antimicrobial activity against extended spectrum beta-lactamases-producing Klebsiella pneumoniae 10-1 after 18-24 hrs by two-fold serial dilution method; method in brief: as §1
Klebsiella pneumoniae [26] = experiment: Antimicrobial activity against Klebsiella pneumoniae 10-2 after 18-24 hrs by two-fold serial dilution method; method in brief: as §1
Klebsiella pneumoniae [27] = experiment: Antimicrobial activity against extended spectrum beta-lactamases-producing Klebsiella pneumoniae 10-2 after 18-24 hrs by two-fold serial dilution method; method in brief: as §1
Klebsiella pneumoniae [28] = experiment: Antimicrobial activity against Klebsiella pneumoniae 10-3 after 18-24 hrs by two-fold serial dilution method; method in brief: as §1
Klebsiella pneumoniae [29] = experiment: Antimicrobial activity against extended spectrum beta-lactamases-producing Klebsiella pneumoniae 10-3 after 18-24 hrs by two-fold serial dilution method; method in brief: as §1
Klebsiella pneumoniae [30] = experiment: Antimicrobial activity against Klebsiella pneumoniae 10-4 after 18-24 hrs by two-fold serial dilution method; method in brief: as §1
Pseudomonas aeruginosa [31] = experiment: Antimicrobial activity against Pseudomonas aeruginosa 10-12 after 18-24 hrs by two-fold serial dilution method; method in brief: as §1
Pseudomonas aeruginosa [32] = experiment: Antimicrobial activity against extended spectrum beta-lactamases-producing Pseudomonas aeruginosa 10-5 after 18-24 hrs by two-fold serial dilution method; method in brief: as §1
Pseudomonas aeruginosa [33] = experiment: Antimicrobial activity against extended spectrum beta-lactamases-producing Pseudomonas aeruginosa 10-9 after 18-24 hrs by two-fold serial dilution method; method in brief: as §1
Pseudomonas aeruginosa [34] = experiment: Antimicrobial activity against extended spectrum beta-lactamases-producing Pseudomonas aeruginosa 10-15 after 18-24 hrs by two-fold serial dilution method; method in brief: as §1
Pseudomonas aeruginosa [35] = experiment: Antimicrobial activity against extended spectrum beta-lactamases-producing Pseudomonas aeruginosa 10-18 after 18-24 hrs by two-fold serial dilution method; method in brief: as §1
Pseudomonas aeruginosa [36] = experiment: Antimicrobial activity against extended spectrum beta-lactamases-producing Pseudomonas aeruginosa 10-20 after 18-24 hrs by two-fold serial dilution method; method in brief: as §1

Compound | MIC (Staphylococcus aureus [1]) [µg/mL] | MIC (Staphylococcus aureus [2]) [µg/mL] | MIC (Staphylococcus aureus [3]) [µg/mL] | MIC (Staphylococcus aureus [4]) [µg/mL] | MIC (Staphylococcus aureus [5]) [µg/mL] | MIC [6] [µg/mL] | MIC [7] [µg/mL] | MIC [8] [µg/mL] | MIC [9] [µg/mL] | MIC [10] [µg/mL] | MIC (Enterococcus faecalis [11]) [µg/mL] | MIC (Enterococcus faecalis [12]) [µg/mL] | MIC (Enterococcus faecalis [13]) [µg/mL] | MIC (Enterococcus faecium [14]) [µg/mL] | MIC (Enterococcus faecium [15]) [µg/mL] | MIC (Streptococcus pneumoniae [16]) [µg/mL] | MIC (Streptococcus pneumoniae [17]) [µg/mL] | MIC (Escherichia coli [18]) [µg/mL] | MIC (Escherichia coli [19]) [µg/mL] | MIC (Escherichia coli [20]) [µg/mL] | also measured
COc1ccc(CO/N=C2\CN(c3nc4c(cc3F)c(=O)c(C(=O)O)cn4C3CC3)CC2CN)c([N+](=O)[O-])c1OC.CS(=O)(=O)O (racemic) | 0.06 | 2 | 1 | 1 | 0.06 | 2 | 0.5 | 4 | 1 | 4 | 1 | 4 | 2 | 4 | 4 | 1 | 4 | 0.5 | > 128 | 8 | MIC (Escherichia coli [21]): > 128 µg/mL; MIC (Escherichia coli [22]): 16 µg/mL; MIC (Escherichia coli [23]): > 128 µg/mL; MIC (Escherichia coli [24]): 8 µg/mL; MIC (Klebsiella pneumoniae [25]): > 128 µg/mL; MIC (Klebsiella pneumoniae [26]): > 128 µg/mL; MIC (Klebsiella pneumoniae [27]): > 128 µg/mL; MIC (Klebsiella pneumoniae [28]): 8 µg/mL; MIC (Klebsiella pneumoniae [29]): > 128 µg/mL; MIC (Klebsiella pneumoniae [30]): > 128 µg/mL; MIC (Pseudomonas aeruginosa [31]): 0.06 µg/mL; MIC (Pseudomonas aeruginosa [32]): 8 µg/mL; MIC (Pseudomonas aeruginosa [33]): 16 µg/mL; MIC (Pseudomonas aeruginosa [34]): 4 µg/mL; MIC (Pseudomonas aeruginosa [35]): 8 µg/mL; MIC (Pseudomonas aeruginosa [36]): 0.25 µg/mL
COc1cc(Br)c(CO/N=C2\CN(c3nc4c(cc3F)c(=O)c(C(=O)O)cn4C3CC3)CC2CN)cc1OC.CS(=O)(=O)O (racemic) | < 0.008 | > 128 | 0.125 | 0.03 | 0.5 | 0.5 | 0.25 | 0.5 | 0.03 | 2 | 1 | 4 | 2 | 64 | 64 | 1 | 0.125 | 0.5 | > 128 | > 128 | MIC (Escherichia coli [21]): > 128 µg/mL; MIC (Escherichia coli [22]): > 128 µg/mL; MIC (Escherichia coli [23]): > 128 µg/mL; MIC (Escherichia coli [24]): > 128 µg/mL; MIC (Klebsiella pneumoniae [25]): > 128 µg/mL; MIC (Klebsiella pneumoniae [26]): > 128 µg/mL; MIC (Klebsiella pneumoniae [27]): > 128 µg/mL; MIC (Klebsiella pneumoniae [28]): > 128 µg/mL; MIC (Klebsiella pneumoniae [29]): > 128 µg/mL; MIC (Klebsiella pneumoniae [30]): > 128 µg/mL; MIC (Pseudomonas aeruginosa [31]): > 128 µg/mL; MIC (Pseudomonas aeruginosa [32]): > 128 µg/mL; MIC (Pseudomonas aeruginosa [33]): > 128 µg/mL; MIC (Pseudomonas aeruginosa [34]): > 128 µg/mL; MIC (Pseudomonas aeruginosa [35]): > 128 µg/mL; MIC (Pseudomonas aeruginosa [36]): > 128 µg/mL
COc1ccc(CO/N=C2\CN(c3nc4c(cc3F)c(=O)c(C(=O)O)cn4C3CC3)CC2CN)c(OC)c1OC.CS(=O)(=O)O (racemic) | 0.015 | 2 | 0.25 | 0.015 | 0.015 | 2 | 0.5 | 2 | 0.03 | 2 | 1 | 2 | 2 | 4 | 8 | 0.5 | 0.06 | 0.03 | 64 | 16 | MIC (Escherichia coli [21]): 128 µg/mL; MIC (Escherichia coli [22]): 16 µg/mL; MIC (Escherichia coli [23]): 32 µg/mL; MIC (Escherichia coli [24]): 4 µg/mL; MIC (Klebsiella pneumoniae [25]): > 128 µg/mL; MIC (Klebsiella pneumoniae [26]): > 128 µg/mL; MIC (Klebsiella pneumoniae [27]): > 128 µg/mL; MIC (Klebsiella pneumoniae [28]): 8 µg/mL; MIC (Klebsiella pneumoniae [29]): > 128 µg/mL; MIC (Klebsiella pneumoniae [30]): > 128 µg/mL; MIC (Pseudomonas aeruginosa [31]): 8 µg/mL; MIC (Pseudomonas aeruginosa [32]): 8 µg/mL; MIC (Pseudomonas aeruginosa [33]): 8 µg/mL; MIC (Pseudomonas aeruginosa [34]): 16 µg/mL; MIC (Pseudomonas aeruginosa [35]): 8 µg/mL; MIC (Pseudomonas aeruginosa [36]): 4 µg/mL
COc1cc(CO/N=C2\CN(c3nc4c(cc3F)c(=O)c(C(=O)O)cn4C3CC3)CC2CN)cc(Cl)c1OC.CS(=O)(=O)O (racemic) | < 0.008 | 4 | 0.25 | 0.015 | 0.015 | 2 | 0.25 | 2 | 0.015 | 4 | 0.25 | 4 | 2 | 8 | 16 | 0.06 | 0.03 | 0.015 | > 128 | 16 | MIC (Escherichia coli [21]): > 128 µg/mL; MIC (Escherichia coli [22]): 128 µg/mL; MIC (Escherichia coli [23]): > 128 µg/mL; MIC (Escherichia coli [24]): 16 µg/mL; MIC (Klebsiella pneumoniae [25]): > 128 µg/mL; MIC (Klebsiella pneumoniae [26]): 128 µg/mL; MIC (Klebsiella pneumoniae [27]): > 128 µg/mL; MIC (Klebsiella pneumoniae [28]): 8 µg/mL; MIC (Klebsiella pneumoniae [29]): > 128 µg/mL; MIC (Klebsiella pneumoniae [30]): > 128 µg/mL; MIC (Pseudomonas aeruginosa [31]): 16 µg/mL; MIC (Pseudomonas aeruginosa [32]): 16 µg/mL; MIC (Pseudomonas aeruginosa [33]): 16 µg/mL; MIC (Pseudomonas aeruginosa [34]): 32 µg/mL; MIC (Pseudomonas aeruginosa [35]): 16 µg/mL; MIC (Pseudomonas aeruginosa [36]): 8 µg/mL
